Source: PubChem (several laboratories)
The list is not random: actives were taken first. Their share in the collection is about 1%.
PERK inh – inhibitors of human PERK kinase. Q9NZJ5. inhibition, % at 5.6 µM. AID 1416. actives 0.17% (n = 220,000). CHO PERK-DD fusion, SEAP luminescence translation reporter;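 active = inhibition above the mean inhibition of all tested compounds plus 3 SD, set separately per screening campaign, cut at about 2.9% in these data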;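 also: PERK kinase domain activated by AP20187 dimerizer at 100 nM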
Target sequence (Q9NZJ5 whole entry, looked up, the tested form may be a part): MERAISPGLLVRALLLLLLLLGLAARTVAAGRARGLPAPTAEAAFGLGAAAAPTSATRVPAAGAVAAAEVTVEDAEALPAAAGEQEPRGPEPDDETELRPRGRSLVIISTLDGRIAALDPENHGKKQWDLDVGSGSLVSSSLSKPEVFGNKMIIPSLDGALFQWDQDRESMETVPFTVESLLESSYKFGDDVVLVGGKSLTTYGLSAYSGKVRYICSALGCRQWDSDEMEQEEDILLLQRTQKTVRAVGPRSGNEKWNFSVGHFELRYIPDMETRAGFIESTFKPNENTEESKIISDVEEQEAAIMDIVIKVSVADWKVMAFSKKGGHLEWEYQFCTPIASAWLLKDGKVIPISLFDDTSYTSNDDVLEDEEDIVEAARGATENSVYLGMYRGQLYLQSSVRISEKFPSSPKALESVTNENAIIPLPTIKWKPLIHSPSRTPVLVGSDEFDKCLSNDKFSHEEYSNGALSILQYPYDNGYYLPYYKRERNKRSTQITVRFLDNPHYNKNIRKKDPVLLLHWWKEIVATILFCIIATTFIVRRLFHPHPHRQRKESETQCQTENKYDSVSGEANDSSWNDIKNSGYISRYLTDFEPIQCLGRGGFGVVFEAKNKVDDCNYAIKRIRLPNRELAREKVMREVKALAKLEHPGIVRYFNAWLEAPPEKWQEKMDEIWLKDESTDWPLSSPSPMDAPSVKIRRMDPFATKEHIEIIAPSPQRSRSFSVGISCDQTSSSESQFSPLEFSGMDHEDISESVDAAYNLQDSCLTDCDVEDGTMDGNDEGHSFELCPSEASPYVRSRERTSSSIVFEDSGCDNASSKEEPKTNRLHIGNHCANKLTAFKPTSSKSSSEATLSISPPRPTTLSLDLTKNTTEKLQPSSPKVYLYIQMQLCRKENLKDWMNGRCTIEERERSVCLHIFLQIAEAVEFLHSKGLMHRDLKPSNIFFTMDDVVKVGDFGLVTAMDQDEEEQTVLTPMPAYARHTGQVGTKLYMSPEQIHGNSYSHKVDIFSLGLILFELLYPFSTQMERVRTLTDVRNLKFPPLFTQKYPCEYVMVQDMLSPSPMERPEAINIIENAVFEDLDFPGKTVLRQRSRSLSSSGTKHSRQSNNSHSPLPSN
TNF death inh – TNF-alpha cell death inhibition in Jurkat FADD-/- cells | Jurkat FADD-/- TNF necroptosis rescue, ATP luminescence, 24 h; 0 = TNF only, 100 = no-TNF cells | activation (protection from cell death), % at 10 µM | actives 0.068% (n = 220,000);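 active = activation, meaning protection from cell death, of at least 50% relative to plate controls; inactive = activation below 50%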;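 also: necroptosis triggered by 40 ng/mL TNF-alpha added together with compound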
Rad51 HR inh – Rad51 (human) homologous recombination inhibition; hRad51 DNA strand exchange, fluorescence dequenching; inhibition, % at 10 µM; actives 0.085% (n = 200,000); Q06609;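 active = inhibition above 40% at the single screening dose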
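material = hRad51 filaments on single-stranded DNA | timing = filaments 15 min 37 °C, then compound 30 min | signal = FRET fluorescence dequenching, excitation 485 nm, emission 520 nm | benchmarks = control wells and blank wells on each plate | evaluation = percent inhibition relative to plate controls and blanks | compound = 10 µM final, single point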
HMGR II inh – inhibitors of class II HMG-CoA reductase from Enterococcus faecalis. inhibition, % at 10 µM. purified E. faecalis HMGR, NADPH absorbance 340 nm kinetic. AID 1066. actives 0.41% (n = 190,000);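 active = inhibition above a set limit, the median over all tested compounds plus 3 SD, cut at about 9.5% in these data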;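 also: enzyme runs in reverse so mevalonate oxidation gives rising NADPH absorbance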
zVAD death inh – L929 zVAD cell death inhibition; viability rescue, % at 10 µM; actives 0.38% (n = 220,000); AID 1377; L929 zVAD necroptosis rescue, ATP luminescence, 24 h; with zVAD 60 µM;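 active = activation, scaled between plate controls, above about 75%, limit read from the data; inactive = activation under that limit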
Large screens that a line does not name were inactive.

COc1ccc(CC(=O)Nc2nc(-c3cc(OC)ccc3OC)cs2)cc1	none
O=C(CCCN1C(=O)/C(=C/c2cccs2)SC1=S)NNC(=O)c1cccnc1	Rad51 HR inh 42 (no result: HMGR II inh)
O=C(Nc1nccs1)c1cn(-c2ccccc2)nc1-c1ccncc1	none
O=C(Cc1ccccc1)NCCS(=O)c1ccc(Cl)cc1 (centres undefined)	none
NS(=O)(=O)c1ccc(CCNC(=O)CCCCCn2c(=S)[nH]c3ccc(Br)cc3c2=O)cc1	none
CCn1cc(/C=N/NS(=O)(=O)c2ccc(OC)cc2)c(C)n1	Rad51 HR inh 45
Cc1ccc2c(c1)Oc1ccc(NC(=O)CCl)cc1C(=O)N2	none
Cc1cccc(NC(=O)CN2CCN(CC(=O)Nc3cccc(C)c3)CC2)c1	none
Cc1cc(C)cc(SCc2noc(C(=O)NCCC(C)C)c2C(=O)NCCC(C)C)c1	none (no result: PERK inh, TNF death inh, HMGR II inh, zVAD death inh)
O=C(Nc1ccc(F)cc1F)c1cc(=O)n(-c2ccccc2)c(=O)[nH]1	none
CC1(C)CC(C)(c2ccc(O)cc2O)N(c2cccc(Cl)c2)C(=S)N1 (centres undefined)	HMGR II inh 10.6
O=C(C1Cc2ccccc2CN1S(=O)(=O)c1cccs1)N1CCCCCC1 (centres undefined)	none
COc1ccc(/C=N/Nc2nc(Nc3ccccc3)nc(N3CCCC3)n2)cc1	HMGR II inh 11.2
COc1ccc(/C=N/Nc2nc(N3CCCC3)nc(N3CCCC3)n2)cc1	none
O=C(Nc1ccc2c(c1)CCC2)c1ccc(Cl)nc1	none
CCOC(=O)c1cnc2c(cnn2C)c1NCCCn1ccnc1	none
CN1CCN(CCCNC(=O)c2nnc(Cc3c(F)cccc3Cl)o2)CC1	HMGR II inh 10
COc1ccc(C(=O)NC2CCN(CC(=O)Nc3cccc(C)c3)CC2)cc1OC	HMGR II inh 11
O=C(/C=C/c1ccccc1)NC(=S)Nc1ncccn1	none (no result: HMGR II inh)
COc1ccc(Cn2c(C)nc3oc4cc(OC)ccc4c(=O)c3c2=O)cc1	none
CC(=O)C1C(c2ccccc2)c2c(noc2C)CC1(C)O (centres undefined)	PERK inh 3.2 (no result: Rad51 HR inh, HMGR II inh)
CCN1C(=O)/C(=C\N(C)C)c2ccccc21	HMGR II inh 10.9
CCC1Oc2ccccc2N(CC(=O)Nc2ccccc2OC)C1=O (centres undefined)	none
O=C(Nc1ccncc1)c1cn(-c2ccccc2)nc1-c1cccs1	HMGR II inh 13 (no result: Rad51 HR inh)
Cn1nnnc1SCCNCc1cccnc1	PERK inh 3.2
O=C(Nc1ccc(-c2nc3ccccc3o2)cc1)c1ccc2c(c1)OCO2	Rad51 HR inh 87.2
Cc1cc(NC(=O)/C=C\C(=O)O)c([N+](=O)[O-])cc1C	none (no result: HMGR II inh)
CCCCC(=O)Nc1nnc(C2=COCCO2)o1	HMGR II inh 18
CCCCCCN1C=CC(=C/C=C(\C#N)C(=O)OCC)C=C1	none
O=C(C1c2ccccc2C(=O)N2CCc3ccccc3C12)N1CCN(Cc2ccccc2)CC1 (centres undefined)	HMGR II inh 49
O=C(NCCc1nc2ccccc2[nH]1)/C(=C/c1ccco1)NC(=O)c1ccccc1Br	none
CC1CCCC(C)N1C(=O)CSc1nnc(COc2cccc3cccnc23)o1 (centres undefined)	none
COc1cccc(/C=N/NC(=O)C(=O)N2CCCC2)c1OC	PERK inh 3.1 (no result: Rad51 HR inh)
Cc1ccc(-c2nn(Cc3ccccc3)cc2/C=C/C(=O)O)cc1C	none
COc1cccc(-n2cc(CNCc3c(C(=O)N(C)C)nc4ccc(Cl)cn34)cn2)c1	none
C=C(C)CSc1nnc2n(Cc3ccccc3)c(=O)c3c4c(sc3n12)CCC4	TNF death inh 51 (no result: Rad51 HR inh)
CSc1nc(Sc2ccc(Cl)cc2)c2ccccc2n1	PERK inh 2.9 (no result: Rad51 HR inh)
COc1ccc2c(c1)c(CCNNC(=O)C(C)(C)C)c(C)n2C(=O)c1ccc(Cl)cc1	none (no result: PERK inh, TNF death inh, HMGR II inh, zVAD death inh)
Nc1ccccc1C(=O)N1CCCC1	PERK inh 3.1 (no result: Rad51 HR inh)
Cc1ccc(NC(=O)CSCc2ccc(F)cc2)cc1	TNF death inh 53
O=C(COc1ccccc1Cl)NC(=O)NC1CCCC1	TNF death inh 57.4
C/C(CCN1CCCCc2nc(C)c(C)cc21)=N\O[C@H](C)c1cn([C@H](CO)Cc2ccccc2)nn1	HMGR II inh 12 (no result: Rad51 HR inh)
CC(=O)NNc1ncnc2c1cnn2-c1ccc(C)c(Cl)c1	HMGR II inh 11.5
Cc1[nH]nc2c1C(c1ccc(O)cc1)C1=C(CC(C)(C)CC1=O)N2 (centres undefined)	none
CCc1ccc(S(=O)(=O)Nc2cc(SCC(=O)O)c(O)c3ccccc23)cc1	HMGR II inh 10
COc1cc(C2OCC3C(c4ccc(OC5OC(CO)C(O)C(O)C5O)c(OC)c4)OCC23)ccc1O (centres undefined)	none
O=C(NNC(=O)c1ccc(NC(=O)c2ccccc2)cc1)c1ccccc1	none
COc1cccc(/C=C2/SC(=O)N(C)C2=O)c1OCc1ccc(C(=O)O)cc1	HMGR II inh 10
COc1ccc2oc(=Nc3ccc(C(=O)O)cc3)c(C(=O)NCc3ccco3)cc2c1	HMGR II inh 15
COC(=O)c1ccccc1NC(=O)C(C)c1ccc([N+](=O)[O-])cc1 (centres undefined)	Rad51 HR inh 41.6
COc1ccc(CCN(C)C(=O)c2ccc(S(=O)(=O)NCc3ccco3)cc2)cc1OC	none
CCOc1cccc2sc(NN)nc12	none
CCCNC(=O)C1CCN(S(=O)(=O)c2cccc3nonc23)CC1	none
COc1ccc2c(c1)c(=O)oc1cc(O)ccc12	PERK inh 3.4
Oc1ccc2ccccc2c1Br	Rad51 HR inh 43
Cc1nc2ccccc2n1CC(O)COc1ccc(Br)cc1 (centres undefined)	none
COc1ccc(-c2nnc(CSc3nnc(-c4ccncc4)n3C3CCCCC3)o2)cc1OC	none
Cn1cnc(S(=O)(=O)N2CCc3ccccc32)c1	PERK inh 3.1
Cc1cc(C=O)c2c(c1)C=CC1(Oc3ccccc3C(=O)N1C)O2 (centres undefined)	HMGR II inh 19 (no result: Rad51 HR inh)
Cc1cc(C)c2c3c(oc2n1)C(=O)N(c1cccc(Cl)c1)CC(=O)N3	none (no result: HMGR II inh)
O=C(O)CSc1nnc(CSc2nc3ccccc3s2)n1-c1ccccc1	HMGR II inh 11
Cc1nnc(SCC(=O)N2CC(=O)Nc3ccccc32)n1C	none
CCCNCc1cc(OC)c(OCc2ccccc2)cc1Br	HMGR II inh 19 (no result: Rad51 HR inh)
Nc1nc(SCc2ccccc2Cl)ns1	HMGR II inh 13
